Compound activity deposited in PubChem by several laboratories.
This is a sample that favours compounds with a hit; in the whole collection about 2.3% have one here.
Rpn11 inh = blocks the human proteasome subunit Rpn11. AID 588493. 360,000 compounds, 0.59% hits. human 26S proteasome, Ub4-pepOG fluorescence polarization; 20S core pre-blocked with epoxomicin. calls only at 20 µM. O00487;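 active means inhibition at 20 µM, scaled to each plate's controls, above about 33%, limit read from the data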
HNF4A DNA FP = change in binding of human HNF4 alpha to DNA. P41235. HNF4a-FITC DNA binding, fluorescence polarization, 1 h. activity change, % at 10 µM. 360,000 compounds, 0.3% hits. AID 1224865; in the data active means activity change above about 30%, passing the limit was not always enough
Target sequence (P41235 whole entry, looked up): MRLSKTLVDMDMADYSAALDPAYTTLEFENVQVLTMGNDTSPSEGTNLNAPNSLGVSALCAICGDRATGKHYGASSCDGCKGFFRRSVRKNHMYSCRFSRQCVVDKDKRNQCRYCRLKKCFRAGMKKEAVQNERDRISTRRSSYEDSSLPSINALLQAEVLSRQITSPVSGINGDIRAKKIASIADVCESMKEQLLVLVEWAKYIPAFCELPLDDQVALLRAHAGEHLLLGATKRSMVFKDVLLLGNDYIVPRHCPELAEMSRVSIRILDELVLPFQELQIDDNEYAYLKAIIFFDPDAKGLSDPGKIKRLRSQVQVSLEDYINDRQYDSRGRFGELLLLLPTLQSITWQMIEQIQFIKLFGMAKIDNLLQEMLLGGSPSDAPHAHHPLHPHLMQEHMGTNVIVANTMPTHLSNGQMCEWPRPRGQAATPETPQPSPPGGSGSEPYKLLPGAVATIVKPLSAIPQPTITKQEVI
CRFR2-BP antag = antagonists of CRF-binding protein/CRF-R2 receptor complex; HEK293 CRF-R2/CRF-BP, CRF-induced calcium fluorescence; inhibition, % at 11.8 µM; 350,000 compounds, 0.59% hits;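 active means inhibition of the ligand-induced calcium signal above about 50% at the single tested concentration, limit read from the data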
TPT1 inh = inhibitors of Candida albicans tRNA 2'-phosphotransferase TPT1. recombinant caTPT1, FP RNA substrate dephosphorylation. inhibition, % at 5 µM. 300,000 compounds, 0.81% hits. AID 1962;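 active means inhibition above the mean of all tested compounds plus 3 SD, set per screening campaign, cut at about 24% in these data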;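 further: plate controls were DMSO alone for no effect and ferristatin control at 100 nM for full effect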
CSN deneddyl inh = blocks human CSN-mediated cullin deneddylation; Q92905; Purified CSN, SCF-Nedd8-OG deneddylation, fluorescence polarization; inhibition, % at 12.5 µM; 360,000 compounds, 0.38% hits; AID 651999;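 active means pattern-corrected inhibition above about 35%, with an unprinted fluorescence ratio check between 0.5 and 1.5, limit read from the data, passing the limit was not always enough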;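 further: 0% = enzyme with substrate and 100% = substrate without enzyme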
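Material: human Csn5 produced in HEK293T cells; Input: enzyme 0.24 nM; Reagent: SCFSkp2-Nedd8OG substrate at 10 nM final; Dosing: 12.5 µM compound; Incubation: 90 min reaction at room temperature; Detection: fluorescence polarization of the substrate; Evaluation: % inhibition of substrate cleavage by Csn5; Control set: substrate-only high control, full reaction low control.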
CRFR2-BP ag = CRF-BP/CRF-R2 complex agonism | 350,000 compounds, 0.46% hits | activation, % at 13.2 µM | HEK293 CRF-R2/CRF-BP, calcium dye fluorescence (FLIPR); percent of saturating CRF peptide response;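 active means activation of at least 50%, plus an integration ratio under a set limit after plate pattern correction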;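 further: plate controls were neutral control wells without compound for no effect and CRF at EC100 for full effect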
Starred values were filed as active, the others as inactive; i = inactive; nt = no result given; + = active, no number.

SMILES	Rpn11 inh	HNF4A DNA FP	CRFR2-BP antag	TPT1 inh	CSN deneddyl inh	CRFR2-BP ag
CN(C)S(=O)(=O)c1cccc(C(=O)N(Cc2ccc(F)cc2)Cc2ccco2)c1	i	-1	12	-2	-1	-2
CN1CCN(C2=CC3=CC(=C(C#N)C#N)CCC3CC2)CC1 (stereo not given)	nt	-101	-172	nt	-102	241*
Cc1ccc(Nc2nc(NCc3ccccc3)nc3ccsc23)c(C)c1	i	3	nt	nt	6	nt
CCc1ccc(C2=NN(S(C)(=O)=O)C(c3cccs3)C2)cc1 (stereo not given)	i	92*	-9	8	1	0
Cc1cc(CNC(=O)C2CCC(=O)N(Cc3ccccc3F)C2)on1 (stereo not given)	i	4	4	2	0	-2
Cc1noc(C)c1COc1ccc(C(=O)OCC(=O)N2CC3(C)CC2CC(C)(C)C3)cc1 (stereo not given)	i	1	-5	-5	37*	5
COc1ccc(C)cc1NC(=O)c1ccccc1NS(=O)(=O)c1ccc(Cl)s1	i	1	65*	0	-1	40
Fc1cccc(CCN2CCNC[C@@H]2Cc2ccccc2)c1	i	2	-10	0	38*	1
O=C(NNC(=S)NC1CCCCC1)c1sc2ccccc2c1Cl	i	4	12	-6	-14	6
O=C(Nc1ccc(Cl)cn1)c1cccc(S(=O)(=O)N2CCCCCC2)c1	i	-2	-17	nt	-1	4
CC1(C)OC(=O)NC1c1ccccc1 (stereo not given)	i	1	-19	nt	1	8
Cc1[nH]c2ccccc2c1C(=O)CN1C(=O)NC(C)(c2ccc(Cl)cc2Cl)C1=O (stereo not given)	i	0	-199	0	6	67*
COC(=O)c1cc(OC)c(OC)cc1NC(=O)c1c(-c2ccccc2)noc1C	i	-2	68*	-2	-5	-1
CCOC(=O)COc1ncn(-c2ccccc2)n1	i	0	25	-5	3	5
COc1cc(OC)cc(C(=O)NC2CC3CCC(C2)N3Cc2ccco2)c1 (stereo not given)	i	-3	58*	nt	-1	-1
COCCN1C(=O)CCC1(C)C(=O)NC1CCCCC1 (stereo not given)	i	-1	nt	nt	121*	nt
CN(C)c1ccc(C=C2SC(=S)NC2=O)cc1	nt	197	-90	nt	105*	132*
O=C(Cc1ccc(-n2cccc2)cc1)N1CCN(c2ccccc2F)CC1	i	-2	53*	-4	1	-4
COc1cc(NC(=O)COc2ccc3c(C)cc(=O)oc3c2C)cc(OC)c1OC	i	1	13	-6	1	-5
C#CCn1c(=NC(=O)c2cc(Cl)sc2Cl)sc2cc(S(N)(=O)=O)ccc21	i	-4	6	6	1	8
CC(C)(C)OC(=O)NCc1ccc(NC(=O)c2nc[nH]c2C(=O)NCCCCCCNC(=O)c2[nH]cnc2C(=O)Nc2ccc(CNC(=O)OC(C)(C)C)cc2)cc1	i	46*	7	nt	17	2
CC(C)CCOP(=O)(c1ccc(N(C)C)cc1)C(Nc1ccccc1)c1ccc(N(C)C)cc1 (stereo not given)	i	1	111*	3	-8	8
COc1cc(/C=C2\COC/C(=C\c3ccc(O)c(OC)c3)C2=O)ccc1O	i	0	-5	6	9	-2
Cc1nn(-c2cccc([N+](=O)[O-])c2)c(N)c1-c1ccccc1	i	-3	57*	-3	0	0
O=C(CSc1nc2sc3c(c2c(=O)n1-c1ccccc1)CCCC3)N/N=C/c1ccc(C(=O)O)cc1	i	1	-12	-4	-4	0
SMILES	Rpn11 inh	HNF4A DNA FP	CRFR2-BP antag	TPT1 inh	CSN deneddyl inh	CRFR2-BP ag
COc1ccc(C2Nc3ccc(Br)cc3C(c3ccccc3)N2CC(=O)O)cc1 (stereo not given)	i	0	87*	-3	-7	-6
COc1cccc(N2CCN(S(=O)(=O)c3c(C)[nH]c(C)c3C(=O)N3CCCC3)CC2)c1	i	4	120*	1	-2	2
COc1ccc(Nc2ccccc2)c(C)c1	i	0	50*	-2	0	0
O=C(Nc1ccccn1)C1CCN(S(=O)(=O)c2ccc3ccccc3c2)CC1	i	2	59*	nt	-2	0
Cc1cc(NC(=O)CCCSc2nc(-c3ccco3)cc(C(F)(F)F)n2)no1	i	3	-9	0	-2	1
Cc1ccccc1C(=O)Nc1ccc2c(C#N)c3nc4ccccc4nc3n2c1	i	-31	-38	9	-14	84*
O=C1OC2(CCCCC2)OC(=O)C1=CNc1ccc2c(c1)OCO2	i	2	9	-4	7	-1
Cc1cc(C(=O)CN2C(=O)NC3(CCCc4ccccc43)C2=O)c(C)n1C (stereo not given)	i	1	-15	3	-6	-2
O=C(O)c1ccccc1NC(=O)c1ccccc1Nc1ccccc1	i	-3	52*	-5	2	-1
FC(F)(F)c1nc2ccccc2c2nc3ccccc3n12	i	-2	-36	1	3	-1
Cc1cc(C)c(S(=O)(=O)n2ccc3ccccc32)c(C)c1	i	2	58*	1	-6	-1
CCCC[C@@H]1CNCCN1CCc1cccc(F)c1	i	2	2	-3	5	2
COc1ccc(C2=NOC(C(=O)NCc3ccc(F)cc3)C2)cc1 (stereo not given)	i	3	4	-2	-7	-5
Cc1cccc(C(C)C)c1-n1nnnc1-c1ccccc1	i	1	54*	1	4	-5
Cn1c(SCC(=O)c2ccc3c(c2)OCCO3)nnc1C(F)(F)F	i	1	111*	2	-3	-1
COc1cc(NC(=O)CSc2ncnc3c2cnn3Cc2ccccc2)cc(OC)c1	i	1	22	-4	-2	4
COCCn1c(SCC(=O)c2ccc3c(c2)OCCO3)nnc1-c1ccco1	i	-2	98*	0	-1	0
ClCCCc1cn(C[C@H]2CC[C@@H]([C@@H]3CC[C@H](Cn4cc(CCCCl)nn4)O3)O2)nn1	i	1	0	2	3	0
COc1ccc(OCCOc2ccc(/C=C3\C(=N)N4N=C(C)SC4=NC3=O)cc2)cc1	i	-10	-10	nt	46*	3
CC(C)C[C@H](NC(=O)C1CC(=O)N(c2ccc3c(c2)OCO3)C1)C(=O)NC1CCCCC1 (stereo not given in full)	i	2	-12	-2	1	2
